Source: PMC11522000 (Nature Microbiology, 2024)
Values after ≈ are worked out from the molar mass of the structure shown. Values joined by “and” are separate entries in the source; they are usually repeats but may differ in a detail not shown here. Equal values may be shown once. “Also recorded” adds a separate entry of the source.

Tests used:
CpPI(4)K::Y705A:Y907A = test: PI; format: biochemical, C. parvum
Procedure, shortened: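 Enzyme was pre-incubated with compound for 5 min at room temperature. The reaction was started with substrate mix at twice final strength (PI, ATP, Tris-HCl pH 7.5, DTT, 0.05% Triton X-100, MnCl2) and run 50 min at room temperature. ADP was measured by ADP-Glo luminescence. IC50s came from in-plate duplicate 10-point 3-fold dilutions, with DMSO and reference-inhibitor controls. The C. parvum enzymes (wild type and mutants) were full-length proteins expressed from baculovirus in Sf21 cells.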

[1] = Systemic exposure in the mouse efficacy studies; format: in vivo
Plasma protein binding = format: in vitro ADME; settings: dog
CYP3A4 / 1A2 / 2B6 = CYP3A4 / 1A2 / 2B6 hepatocyte induction assay; format: in vitro ADME
Plasma stability [2] = format: in vitro ADME; settings: human
Procedure, shortened: (§1)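 Test compound was added to plasma and incubated at 37 °C in a shaking water bath, with samples taken at sequential timepoints. Samples were quenched with ice-cold acetonitrile and analysed by LC-MS/MS, and half-life was calculated from the depletion rate.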

CYP2D6 = CYP2D6 (Homo sapiens, UniProt P10635); test: CYP450 reversible inhibition; format: in vitro ADME
Chain of CYP2D6 (P10635 whole entry): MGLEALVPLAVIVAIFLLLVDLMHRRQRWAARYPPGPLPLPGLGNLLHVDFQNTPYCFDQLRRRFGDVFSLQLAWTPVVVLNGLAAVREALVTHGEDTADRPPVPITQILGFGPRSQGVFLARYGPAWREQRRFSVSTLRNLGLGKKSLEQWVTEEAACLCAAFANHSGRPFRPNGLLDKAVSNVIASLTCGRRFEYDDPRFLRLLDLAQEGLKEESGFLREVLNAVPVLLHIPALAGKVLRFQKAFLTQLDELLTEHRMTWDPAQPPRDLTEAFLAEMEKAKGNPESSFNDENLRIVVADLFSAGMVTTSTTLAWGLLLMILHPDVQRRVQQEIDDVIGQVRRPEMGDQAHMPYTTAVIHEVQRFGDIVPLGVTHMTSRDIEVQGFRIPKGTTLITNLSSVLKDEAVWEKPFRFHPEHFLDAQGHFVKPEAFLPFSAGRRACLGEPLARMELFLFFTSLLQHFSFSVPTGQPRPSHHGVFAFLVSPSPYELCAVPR

[3] = Liver microsomes metabolic stability; format: in vitro ADME; settings: human
Procedure, shortened: (§2)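 Test compound was incubated with liver microsomes or hepatocytes of each species, and parent depletion was quantified by LC-MS/MS. From this, in vitro half-life and intrinsic clearance were derived, along with predicted metabolic clearance and hepatic extraction ratio.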

PAMPA = format: in vitro ADME
3T3 fibroblast cells = test: In vitro 3T3 NRU phototoxicity test; format: cell-based
Procedure, shortened: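 This followed OECD 432. 3T3 fibroblasts in 96-well plates were exposed to a concentration range of test compound, up to its solubility limit in HBSS, and viability was read by neutral red uptake.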

[4] = Hepatocytes metabolic stability; format: in vitro ADME; settings: mouse; for half-life / hepatocyte CLint: hepatocytes
Procedure, shortened: as §2

P-glycoprotein (MDR1) = test: MDCK MDR1 permeability and efflux; format: in vitro ADME; settings: dog
[5] = test system: Salmonella typhimurium strains TA98 and TA100; test: Mini-Ames
Procedure, shortened: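 Histidine-auxotrophic S. typhimurium TA98 and TA100 were exposed to test compound with and without rat liver S9.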

[6] = test system: human peripheral blood lymphocytes; test: In vitro human lymphocyte; format: cell-based; settings: EDI048: near cytotoxic concentrations
Procedure, shortened: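 Lymphocytes came from pooled blood of two donors. The assay was run under GLP and OECD guidelines, and micronuclei were scored on slides by fluorescence microscopy.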

[7] = Hepatocytes metabolic stability; format: in vitro ADME; settings: dog
Procedure, shortened: as §2

hERG = hERG (Homo sapiens, UniProt Q12809); test: hERG binding assay
Chain of hERG (Q12809 whole entry): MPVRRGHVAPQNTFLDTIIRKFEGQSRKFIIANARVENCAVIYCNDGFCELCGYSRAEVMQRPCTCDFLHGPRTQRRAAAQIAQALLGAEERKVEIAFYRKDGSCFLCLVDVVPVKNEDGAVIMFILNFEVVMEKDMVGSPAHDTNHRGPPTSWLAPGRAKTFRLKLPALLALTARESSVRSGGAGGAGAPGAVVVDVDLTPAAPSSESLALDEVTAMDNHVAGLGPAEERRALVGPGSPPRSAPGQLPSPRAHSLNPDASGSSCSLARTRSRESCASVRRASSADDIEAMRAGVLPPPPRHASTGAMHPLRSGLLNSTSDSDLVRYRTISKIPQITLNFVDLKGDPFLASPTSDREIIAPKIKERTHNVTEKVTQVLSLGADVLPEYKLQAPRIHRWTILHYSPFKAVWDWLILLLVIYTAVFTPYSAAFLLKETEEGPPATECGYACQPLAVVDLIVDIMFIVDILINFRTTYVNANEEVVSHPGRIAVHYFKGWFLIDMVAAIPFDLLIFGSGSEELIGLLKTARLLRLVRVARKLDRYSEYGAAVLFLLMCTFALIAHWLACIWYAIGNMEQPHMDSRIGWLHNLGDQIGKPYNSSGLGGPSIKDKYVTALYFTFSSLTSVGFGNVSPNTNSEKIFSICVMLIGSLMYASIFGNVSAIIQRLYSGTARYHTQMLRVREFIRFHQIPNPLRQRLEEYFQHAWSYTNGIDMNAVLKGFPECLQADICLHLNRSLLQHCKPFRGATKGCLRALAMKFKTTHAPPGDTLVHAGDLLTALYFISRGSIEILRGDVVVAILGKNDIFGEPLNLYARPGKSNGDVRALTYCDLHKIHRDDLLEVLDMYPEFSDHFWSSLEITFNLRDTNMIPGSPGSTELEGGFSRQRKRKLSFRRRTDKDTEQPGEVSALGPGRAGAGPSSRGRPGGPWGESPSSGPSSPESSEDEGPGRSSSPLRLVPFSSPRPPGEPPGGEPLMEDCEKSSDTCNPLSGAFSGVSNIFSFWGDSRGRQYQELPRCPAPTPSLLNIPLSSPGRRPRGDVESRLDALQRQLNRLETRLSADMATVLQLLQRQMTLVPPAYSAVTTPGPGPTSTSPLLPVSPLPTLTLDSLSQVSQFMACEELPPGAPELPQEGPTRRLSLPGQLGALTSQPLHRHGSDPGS
Procedure, shortened: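 Binding was measured in hERG-expressing HEK293 cells. Concentration-response curves were typically 6-point, spanning 0.37 to 30.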

C. parvum [8] = test: Cytopathic effect; format: cell-based, Cryptosporidium parvum; settings: for EC50: read-out: Cp CPE EC50, C. parvum, HCT-8, 48 h
Procedure, shortened: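 HCT-8 cells were grown at 37 °C, 5% CO2 in RPMI-1640 with 10% heat-inactivated FBS. Oocysts were excysted in 10 mM HCl/HBSS for 10 min at 37 °C, then in 2 mM sodium taurocholate in L-15/UltraCULTURE medium for 5 min. Infected cells were seeded onto pre-spotted compound (10-point, 3-fold dilution; DMSO and reference-inhibitor controls) and incubated 48 h. Cells were then lysed for a viability read-out, and concentration-response curves were fitted.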

[9] = High-throughput equilibrium solubility; format: physicochemical; settings: thermodynamic from solid
Procedure, shortened: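 Equilibrium solubility was measured by a miniaturized shake-flask method with HPLC quantification.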

Plasma stability [10] = format: in vitro ADME; settings: mouse
Procedure, shortened: as §1

HepG2 = test: Cytotoxicity assay; format: cell-based, human
CYP2C9 = CYP2C9 (Homo sapiens, UniProt P11712); test: CYP450 reversible inhibition; format: in vitro ADME
Chain of CYP2C9 (P11712 whole entry): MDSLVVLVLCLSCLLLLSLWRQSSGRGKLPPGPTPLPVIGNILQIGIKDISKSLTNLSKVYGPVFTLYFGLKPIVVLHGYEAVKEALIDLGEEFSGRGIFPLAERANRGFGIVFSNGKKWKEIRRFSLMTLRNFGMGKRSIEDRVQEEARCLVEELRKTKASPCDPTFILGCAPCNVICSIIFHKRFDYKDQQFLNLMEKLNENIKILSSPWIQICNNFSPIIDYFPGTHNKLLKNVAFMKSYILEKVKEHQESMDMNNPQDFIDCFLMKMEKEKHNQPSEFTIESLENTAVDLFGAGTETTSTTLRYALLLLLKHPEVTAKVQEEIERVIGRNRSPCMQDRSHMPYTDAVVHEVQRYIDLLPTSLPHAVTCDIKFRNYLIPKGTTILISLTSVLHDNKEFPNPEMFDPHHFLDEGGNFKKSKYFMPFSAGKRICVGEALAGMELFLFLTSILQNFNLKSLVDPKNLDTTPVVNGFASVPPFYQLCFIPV

hERG potassium channel = hERG potassium channel (Homo sapiens, UniProt Q12809); test: hERG Q-Patch; format: cell-based
Chain of hERG potassium channel (Q12809 whole entry): as the sequence (Q12809 whole entry) above
Procedure, shortened: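 hERG potassium current was recorded at near-physiological temperature in stably transfected mammalian cells expressing hERG. The test compound was applied as a 4-point dose response spanning 1–30.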

HsPI(4)K = HsPI(4)K (Homo sapiens, UniProt Q9UBF8); test: PI; format: biochemical; settings: for IC50: HsPI(4)K IC50, 3 μM ATP
Chain of HsPI(4)K (Q9UBF8 523-816 limits assumed): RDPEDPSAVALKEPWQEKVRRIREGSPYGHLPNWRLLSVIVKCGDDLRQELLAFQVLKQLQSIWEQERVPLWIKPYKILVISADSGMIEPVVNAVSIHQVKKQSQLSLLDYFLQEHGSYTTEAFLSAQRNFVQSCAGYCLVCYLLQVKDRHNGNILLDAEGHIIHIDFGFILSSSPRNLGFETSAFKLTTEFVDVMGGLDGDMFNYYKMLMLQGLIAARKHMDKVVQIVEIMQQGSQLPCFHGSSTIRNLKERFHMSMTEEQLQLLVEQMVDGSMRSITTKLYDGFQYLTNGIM

rat reticulocytes = test: In vivo rat peripheral blood micronucleus assay
Procedure, shortened: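 Peripheral blood was taken on days 3 and 15, in randomized order, from animals in the 2-week rat toxicology study. Micronucleated reticulocytes were counted by flow cytometry.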

CYP3A4 [11] = target: T1, CYP3A4 (Homo sapiens, UniProt P08684); test: CYP450 reversible inhibition; format: in vitro ADME
T1 sequence (P08684 whole entry): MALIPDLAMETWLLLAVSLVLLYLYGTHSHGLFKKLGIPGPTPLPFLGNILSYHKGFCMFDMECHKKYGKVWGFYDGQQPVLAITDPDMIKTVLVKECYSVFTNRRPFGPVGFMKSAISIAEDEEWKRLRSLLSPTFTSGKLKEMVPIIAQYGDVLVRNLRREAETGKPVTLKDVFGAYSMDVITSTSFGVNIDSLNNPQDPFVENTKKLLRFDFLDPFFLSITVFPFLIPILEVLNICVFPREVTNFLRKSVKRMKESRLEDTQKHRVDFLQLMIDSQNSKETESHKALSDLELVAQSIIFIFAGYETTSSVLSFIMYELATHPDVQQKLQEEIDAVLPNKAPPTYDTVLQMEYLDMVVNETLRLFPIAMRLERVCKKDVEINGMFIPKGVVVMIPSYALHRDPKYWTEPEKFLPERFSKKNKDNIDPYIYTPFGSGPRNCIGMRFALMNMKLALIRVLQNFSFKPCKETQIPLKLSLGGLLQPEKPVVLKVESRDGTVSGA

CYP3A4 [12] = target: T1, CYP3A4; test: CYP3A4 time-dependent inhibition; format: in vitro ADME
[13] = MDCK Low Efflux permeability; format: in vitro ADME; settings: dog
C. parvum [14] = test: Mouse efficacy study; format: in vivo, C57BL/6 IFN-γ-knockout mice; settings: for log reduction in oocyst shedding / log reduction in faecal oocyst shedding: IFN-γ KO mouse, 5 days; for log reduction in faecal oocyst shedding: 10 mg kg^−1 oral
[15] = Liver microsomes metabolic stability; format: in vitro ADME; settings: mouse
Procedure, shortened: as §2

## CNC(=O)c1ccc(-c2cnn3ccc(C(=O)N(C)c4ccc(Cl)c(C(=O)OC)c4)cc23)cc1 [EDI048, methyl 2-chloro-5-(N-methyl-3-(4-(methylcarbamoyl)phenyl)pyrazolo[1,5-a]pyridine-5-carboxamido)benzoate]
CpPI(4)K::Y705A:Y907A
  loss of potency against CpPI(4)K::Y705A:Y907A mutant compared with wild-type: 35–200 ×
[1]; mouse, oral 1 and 3 mg kg^−1
  systemic exposure: no detectable EDI048 systemic exposure
Plasma protein binding; plasma
  fraction unbound: 0.061
CYP3A4 / 1A2 / 2B6
  CYP3A4 / 1A2 / 2B6 hepatocyte induction assay: Non-inducer
Plasma stability [2]
  Plasma T1/2: > 120 min
Plasma stability [2]; Plasma T1/2, human plasma
  half-life: > 240 min
CYP2D6
  IC50: > 25 µM
[3]
  Microsomal ER: 92%
[3]; liver microsomes
  microsomal CLint: 222 µL/min/mg
PAMPA
  PAMPA (% calc fraction absorbed): 97%
3T3 fibroblast cells
  Phototoxicity: Negative
  Phototoxicity PIF value: 1.8
[4]
  Hepatocytes ER: 93%
  half-life: 2.8 min
  hepatocyte CLint: > 250 µL/min/1e6 cells
P-glycoprotein (MDR1); MDCK-MDR1
  Papp A→B: 7.92 ×10⁻⁶ cm/s
  efflux ratio: 1.62
P-glycoprotein (MDR1); MDCK-MDR1, Permeability B–A, MDCK MDR1, basolateral to apical
  Papp B→A: 12.9 ×10⁻⁶ cm/s
[5]
  Mini-AMES: Negative
[6]
  In vitro Human lymphocyte MN induction: Positive^d
[7]
  Hepatocytes ER: 83%
[7]; hepatocytes
  hepatocyte CLint: 28.5 µL/min/1e6 cells
hERG
  IC50: > 30 µM
C. parvum [8]
  EC50: 0.05 µM
[9]; FaSSIF, Solubility FaSSIF
  solubility: 198 µM (≈ 94.4 µg/mL)
[9]; pH 6.8, aqueous buffer, Solubility pH 6.8, pH 6.8
  solubility: 54 µM (≈ 25.8 µg/mL)
Plasma stability [10]; Plasma T1/2, mouse plasma
  half-life: 15.3 min
Plasma stability [10]; Plasma T1/2, rodent plasma
  half-life: 12 to 15 min
HepG2
  SI (selectivity index) HepG2 CC50 / C. parvum EC50 ratio: > 100
HepG2; human, HepG2 cells (ATCC CRL-10741)
  selectivity ratio at 96 h: > 500
HepG2; read-out: HepG2 CC50, 96 h
  CC50: 28.1 µM
CYP2C9
  IC50: 2.51 µM
hERG potassium channel
  IC50: 8.3 µM
HsPI(4)K
  selectivity for Cryptosporidium PI(4)K over HsPI(4)K: > 300 fold and 300 fold
  IC50: 1.03 ± 0.47 µM
Rat reticulocytes
  In vivo rat reticulocytes MN induction: Negative
CYP3A4 [11]
  IC50: 10.5 µM
CYP3A4 [12]
  Time dependent inhibition 3A4: Weak positive
CYP3A4 [12]; human
  KI (inactivation): 2.1 µM
[13]
  Papp A→B: 9.71 ×10⁻⁶ cm/s
C. parvum [14]; 1 mg kg^−1 oral once daily
  log reduction in oocyst shedding: 0.3 log
C. parvum [14]; 3 mg kg^−1 oral once daily
  log reduction in oocyst shedding: 1.1 log
C. parvum [14]
  log reduction in faecal oocyst shedding: > 3 log and 3.1 log
[15]
  Microsomal ER: 93%
[15]; liver microsomes
  microsomal CLint: > 700 µL/min/mg

## CN(C(=O)c1ccn2ncc(-c3ccc(C(N)=O)cc3)c2c1)c1ccc(C#N)cn1 [KDU731, 3–(4-carbamoylphenyl)-N-(5-cyanopyridin-2-yl)-N-methylpyrazolo [1,5-a]pyridine-5-carboxamide, reference compound]
CpPI(4)K::Y705A:Y907A
  loss of potency against CpPI(4)K::Y705A:Y907A mutant compared with wild-type: 35–200 ×
[1]; mouse efficacy study, 10 mg kg^−1 oral
  AUC (time 0 to last timepoint): 2,982 nM h
Plasma protein binding
  % Plasma protein binding: 70.8%
CYP3A4 / 1A2 / 2B6
  CYP3A4 / 1A2 / 2B6 hepatocyte induction assay: Non-inducer
Plasma stability [2]
  half-life: > 120 min
CYP2D6
  IC50: > 50 µM
[3]
  Microsomal ER: 39%
  microsomal CLint: 13 µL/min/mg
PAMPA
  PAMPA (% calc fraction absorbed): 34.7%
3T3 fibroblast cells
  Phototoxicity: Negative
  Phototoxicity PIF value: 3.1
[4]
  Hepatocytes ER: 18%
  half-life: > 175 min
  hepatocyte CLint: < 4 µL/min/1e6 cells
P-glycoprotein (MDR1); MDCK-MDR1
  Papp A→B: 1.95 ×10⁻⁶ cm/s
  Papp B→A: 15.5 ×10⁻⁶ cm/s
  efflux ratio: 7.93
[5]
  Mini-AMES: Negative
[6]
  In vitro Human lymphocyte MN induction: induce micronuclei; also recorded: Positive
[7]
  Hepatocytes ER: 10%
hERG
  IC50: > 30 µM
C. parvum [8]; Cryptosporidium parvum, HCT-8, read-out: approximate C. parvum CPE assay EC90
  EC90: ~0.5 µM
C. parvum [8]
  EC50: 0.1 µM
[9]; FaSSIF
  solubility: 48 µM (≈ 19 µg/mL)
[9]; pH 6.8, aqueous buffer
  solubility: 19 µM (≈ 7.53 µg/mL)
Plasma stability [10]
  half-life: 85.2 min
HepG2
  SI (selectivity index) HepG2 CC50 / C. parvum EC50 ratio: > 100
CYP2C9
  IC50: > 4.8 µM
hERG potassium channel
  IC50: 23 µM
HsPI(4)K
  IC50: 1.93 ± 1.08 µM
Rat reticulocytes
  In vivo rat reticulocytes MN induction: induce micronuclei; also recorded: Positive
CYP3A4 [11]
  IC50: > 50 µM
CYP3A4 [12]
  Time dependent inhibition 3A4: Negative
[13]
  Papp A→B: 12.1 ×10⁻⁶ cm/s
C. parvum [14]
  log reduction in faecal oocyst shedding: ~ 3 log
C. parvum [14]; i.v. 1 mg kg^−1, exposure similar to oral
  effect of intravenous injection on parasite load: negligible effects on the parasite load
[15]
  Microsomal ER: 48%
  microsomal CLint: 50 µL/min/mg
